MrgX1 PAM: positive allosteric modulators of MrgX1, primary screen, HEK293 cells, Fluo-4 calcium flux | 0.63% of 310,000 active | FDSS; stronger effect = higher value | B-score at 10 µM | Mas-related G-protein coupled receptor member X1 (Homo sapiens), Q96LB2;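 active means plate-corrected calcium response at least 3 library SD above typical, normal starting fluorescence, not activating the receptor alone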;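 further: compound read alongside a low EC10 to EC30 dose of BAM8-22 agonist; peak minus trough fluorescence over baseline measured at the second addition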
Target sequence (Q96LB2 whole entry, looked up): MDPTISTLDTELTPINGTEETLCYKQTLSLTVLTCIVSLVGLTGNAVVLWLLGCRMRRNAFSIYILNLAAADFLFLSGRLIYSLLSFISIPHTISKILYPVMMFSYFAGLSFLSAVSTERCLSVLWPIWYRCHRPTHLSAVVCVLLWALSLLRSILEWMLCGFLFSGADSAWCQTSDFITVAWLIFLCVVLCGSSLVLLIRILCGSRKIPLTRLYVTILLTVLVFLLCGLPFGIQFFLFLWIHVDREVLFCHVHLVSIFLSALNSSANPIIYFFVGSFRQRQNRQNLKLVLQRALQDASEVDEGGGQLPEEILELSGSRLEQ
RGS4 inh: RGS4 inhibitors, primary screen, cell-based, HEK293 M3R inducible RGS4, calcium flux; Fluo-4 calcium flux; stronger effect = higher value; triggered by carbachol at its EC20; Regulator of G-protein signaling 4 (Homo sapiens), P49798; 0.45% of 310,000 active; B-score at 10 µM;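 active means B-score, a plate-corrected calcium signal, over three deviations above library mean, with baseline fluorescence within five deviations of library mean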;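 further: RGS4 expression induced by doxycycline in cells with stable M3 receptor; B-score is computed from the integrated fluorescence ratio over baseline after carbachol; higher B-score means a larger calcium signal and so more RGS4 inhibition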
Target sequence (P49798 whole entry, looked up): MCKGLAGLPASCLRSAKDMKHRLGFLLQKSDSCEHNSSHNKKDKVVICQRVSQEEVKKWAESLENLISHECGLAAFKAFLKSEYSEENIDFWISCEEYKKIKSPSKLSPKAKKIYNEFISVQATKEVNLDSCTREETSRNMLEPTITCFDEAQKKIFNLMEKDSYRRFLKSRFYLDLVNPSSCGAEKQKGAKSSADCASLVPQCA
RGS4 act: RGS4 potentiators or activators, primary screen, cell-based, HEK293 M3R inducible RGS4, calcium flux; carbachol calcium flux Fluo4; stronger effect = lower value; B-score at 10 µM; 0.92% of 310,000 active; AID 463111, 2010;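 active means B-score of the integrated calcium signal more than 4 SD below the library mean, with starting fluorescence not abnormally high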;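 further: negative B-score means reduced calcium response which marks RGS4 activation or potentiation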
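Also added: carbachol at ECmax as muscarinic agonist stimulus; Assay system: HEK293 cells with stable M3R and inducible RGS4; Timing: overnight RGS4 induction, 30 min dye load 37 °C, 20 min compound RT; Measured by: Fluo4-AM (2 µM) calcium-flux fluorescence, kinetic read.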
MrgX1 ag: agonists of human MrgX1 receptor, primary screen, HEK293 cells, Fluo-4 calcium flux; 0.44% of 310,000 active; AID 588627, 2011; Fluo-4 calcium fluorescence, agonist mode; stronger effect = higher value; B-score at 10 µM;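 active means calcium response B-score plate-corrected fluorescence ratio at least 3 library SD, with starting fluorescence B-score inside 5 SD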
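Material: HEK293 cells stably expressing human MrgX1 receptor | Quantity: 15,000 cells per well | Times: Cells plated overnight, dye loaded 0.5 h 37 °C, 0.5 h room temperature | Measured by: Kinetic Fluo-4 NW fluorescence of intracellular calcium | Control set: Positive and negative controls per plate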
Kir21 inh: inhibitors of mouse Kir2.1 inward-rectifier potassium channel; Inward rectifier potassium channel 2 (Mus musculus), P35561; HEK293-Kir2.1, FluxOR thallium flux fluorescence; stronger effect = lower value; B-score at 10 µM; 0.85% of 310,000 active; AID 1672, 2009;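 active means fluorescence ratio B-score at or below minus 3 SD of library scores, with starting-brightness B-score within 2 SD, cut at about -4.2 in these data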;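 further: channel flux triggered by added potassium and thallium sulfate stimulus; B-score of peak minus minimum fluorescence over baseline after thallium stimulus; more negative B-score means stronger Kir2.1 block with less thallium influx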
MrgX1 antagonist: antagonists of human MrgX1 receptor, primary screen, HEK293 cells, Fluo-4 calcium flux; Mas-related G-protein coupled receptor member X1 (Homo sapiens), Q96LB2; BAM8-22 antagonism; stronger effect = lower value; B-score at 10 µM; 1.3% of 310,000 active; AID 588676, 2011;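 active means calcium-response B-score plate-corrected more than 3 library SD below zero, starting fluorescence within 5 deviations, no agonist response on first addition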;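 further: peak minus trough fluorescence over baseline after final BAM8-22 challenge near maximal dose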
RGS4 inh valid: enhanced carbachol calcium response, M3R/RGS4 cells, RGS4 inhibitor project, cell-based, validation screen, HEK293 M3R/RGS4, calcium flux; shares compounds with RGS4 inh; carbachol calcium Fluo-4 fluorescence; carbachol added at its EC20; 0 = buffer wells, 100 = carbachol control; calcium response, % at 10 µM; 65% of 1,700 active;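 active means duplicate-averaged calcium response above the buffer-only control mean plus 5 SD of those controls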;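 further: integrated fluorescence ratio F max minus min over baseline F0; higher response in RGS4-induced cells means RGS4 inhibition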
RGS4 uninduced: carbachol calcium response in non-induced M3R cells, confirmation, counter-screen for RGS4 inhibitor project, cell-based, HEK293 M3R; shares compounds with RGS4 inh; carbachol calcium Fluo-4; submaximal (EC20) carbachol stimulus; buffer wells 0%, carbachol control wells 100%; activity (percent), % at 10 µM; 20% of 1,900 active; AID 493000, 2010; call rule not given here;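 further: RGS4 induction absent so cells express M3R without RGS4; higher means more calcium signal and flags a non-specific hit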
RGS4 inh ctr2: second RGS4 inhibitor counter-screen in uninduced cells lacking carbachol. HEK293 M3R/RGS4 non-induced, Fluo-4 calcium, no carbachol; normalised: buffer wells 0%, carbachol wells 100%. calcium response (agonist-mode artifact), % at 10 µM. 22% of 1,900 active. shares compounds with RGS4 inh. AID 493001;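 active means duplicate-averaged calcium rise in uninduced cells above buffer wells' mean plus 5 SD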
The depositor's hits bear a star; i = inactive; . = not tested or not shown. In the library only some 4.1% were active in any assay of this set; here they are far more common.

SMILES	MrgX1 PAM	RGS4 inh	RGS4 act	MrgX1 ag	Kir21 inh	MrgX1 antagonist	RGS4 inh valid	RGS4 uninduced	RGS4 inh ctr2
COc1ccc(S(=O)(=O)N2CCC(C(=O)NCCCn3ccnc3)CC2)cc1C	i	i	i	i	0.12	i	.	.	.
COc1ccc(C2CC(c3cccs3)=NN2C(=O)c2ccco2)cc1OC (stereo unspecified)	i	i	i	i	1.6	i	.	.	.
Cc1cc(N)n2nc(C)c(-c3ccc(Cl)cc3)c2n1	i	7.8*	i	i	0.59	i	10%*	i	i
CSCC[C@H](NC(=O)N1CCn2c1nc1ccccc12)C(=O)NCc1ccc(C)cc1	i	i	i	i	-0.04	i	.	.	.
Cc1ccc(CNC(=O)c2cn(C3CCCCC3)c(=O)c3c2c2ccccc2n3C)o1	i	6.1*	i	i	0.44	i	13%*	i	i
CCOC(=O)[C@@H]1[C@H]2COc3ccccc3[C@@H]2N2C(=O)N(c3ccc(C)cc3)C(=O)[C@]12C	i	i	i	i	0.22	i	.	i	i
CCn1ncc(CN2CCCC(C(=O)Nc3cccc(-c4cc5ccccc5[nH]4)c3)C2)c1C (stereo unspecified)	i	i	i	i	-0.93	i	.	.	.
CNC(=O)c1cc2ncc(C(F)(F)F)cc2s1	i	i	i	i	1.6	i	.	.	.
COc1ccccc1NC(=O)CSc1nnc(-c2ccc(NC(C)=O)cc2)n1C	i	i	i	i	0.85	i	.	.	.
FC(F)(F)c1cc(C(F)(F)F)c2ccc(N3CCN(c4ccc(Cl)cc4)CC3)nc2n1	i	i	i	i	0.02	i	.	.	.
CC(=O)NC(=S)NNC(=O)CCc1ccccc1	i	i	i	i	0.13	i	.	.	.
CCN(CC)c1ccc(C=Nc2ccccc2)c(O)c1	i	i	i	i	1.2	i	.	.	.
N#Cc1ccc(NC(=O)Cn2cnc(S(=O)(=O)N3CCc4ccccc43)c2)cc1	i	i	i	i	-0.33	i	.	.	.
CCOC(=O)c1cc(-c2ccccc2)sc1NC(=O)CN1C(=O)NC(CC)(c2ccc(F)cc2)C1=O (stereo unspecified)	i	i	i	i	0.87	i	.	.	.
Cc1ccc(-c2cc(-c3ccc(C)o3)nc(N)c2C#N)cc1	i	7*	i	i	0.79	i	i	i	i
COc1cccc(CC2CC(=O)N(c3ccc4c(C)cc(=O)oc4c3)C2=O)c1 (stereo unspecified)	i	i	i	i	0.11	i	.	.	.
Cc1ccsc1C=C1C(=O)c2ccccc2C1=O	i	i	i	i	1.4	i	.	.	.
CCOC(=O)N1CCN(C(=O)c2ccc(CN(c3ccccc3)S(C)(=O)=O)cc2)CC1	i	i	i	i	-2.7	i	.	.	.
O=C1CCCC2=C1C(c1cccc(O)c1)C1=C(N2)c2ccccc2C1=O (stereo unspecified)	i	i	i	i	-0.71	i	.	.	.
O=C(Cn1c(=O)oc2cccnc21)Nc1ccc(C(F)(F)F)cc1	i	i	i	i	0.69	i	.	.	.
CCN(CC)CCCn1c2c(c(SCC(=O)Nc3ccc(F)c(F)c3)nc1=O)CCC2	i	i	i	i	1.7	i	.	.	.
COc1c(C)cc(C(=O)C2CCCN(C(=O)c3cc(C4CC4)[nH]n3)C2)cc1C (stereo unspecified)	i	i	i	i	-2.4	i	.	.	.
Cc1ccc(Nc2c(-c3ccc(C)o3)nc3cnccn23)cc1	i	i	i	i	-2.1	i	i	i	i
CC(=O)Nc1cc(-c2ccccc2)ccc1O	i	i	i	i	-4.3	i	.	.	.
COc1cccc(CC(=O)OC(C)C(=O)NCc2ccc3c(c2)OCO3)c1 (stereo unspecified)	i	i	i	i	-1.7	i	.	.	.
SMILES	MrgX1 PAM	RGS4 inh	RGS4 act	MrgX1 ag	Kir21 inh	MrgX1 antagonist	RGS4 inh valid	RGS4 uninduced	RGS4 inh ctr2
COc1cc(C2(c3ccc(O)c(OC)c3)C(=O)Nc3c(Br)cc(Br)cc32)ccc1O	i	i	i	i	2.7	i	.	i	34%*
COc1cc(CC(=O)OCC(=O)Nc2cc([N+](=O)[O-])ccc2F)cc(OC)c1OC	i	i	i	i	0.06	i	.	.	.
COc1ccc(C(=O)CCN2CCCCCC2)cc1	i	11*	i	39*	1.4	i	i	i	28%*
CC1(C)CC(=O)C2=C(C1)N1C(=C(C#N)C2c2ccc(Cl)cc2)N=C(N)c2ccccc21 (stereo unspecified)	i	i	i	i	-0.04	i	.	.	.
Cc1cccc(-n2c(C)cc(/C=C3\C(=N)N4N=C(CC(C)C)SC4=NC3=O)c2C)c1	i	i	i	i	0.07	i	.	.	.
CC(C)(C)Sc1ccc(/C=N/O)cc1[N+](=O)[O-]	i	6.8*	i	i	-3	i	10%*	i	i

Assay outcomes as filed in PubChem.
